Results: ChEMBL document CHEMBL1926642, “Relevance of the C-5 position to schweinfurthin induced cytotoxicity” (2011)

Tests used:
Assay type in all cases: functional
HL-60(TB) = assay: Growth inhibition of human HL-60(TB) cells after 48 hrs by sulforhodamine B assay; details: HL-60, 48 h
Procedure, shortened: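 Run in the NCI 60 cell-line screen as the full 5-dose assay that follows initial single-dose testing; GI50 is read from the dose series.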

MOLT-4 = assay: Growth inhibition of human MOLT4 cells after 48 hrs by sulforhodamine B assay; details: MOLT-4, 48 h
EKVX = assay: Growth inhibition of human EKVX cells after 48 hrs by sulforhodamine B assay
HOP-62 = assay: Growth inhibition of human HOP62 cells after 48 hrs by sulforhodamine B assay; details: HOP-62, 48 h
NCI-H226 = assay: Growth inhibition of human NCI-H226 cells after 48 hrs by sulforhodamine B assay; details: NCI-H226, 48 h
NCI-H522 = assay: Growth inhibition of human NCI-H522 cells after 48 hrs by sulforhodamine B assay; details: NCI-H522, 48 h
COLO 205 = assay: Growth inhibition of human COLO205 cells after 48 hrs by sulforhodamine B assay; details: COLO 205, 48 h
HCC 2998 = assay: Growth inhibition of human HCC2998 cells after 48 hrs by sulforhodamine B assay; details: HCC 2998, 48 h
SF-268 = assay: Growth inhibition of human SF268 cells after 48 hrs by sulforhodamine B assay; details: SF-268, 48 h
SNB-19 = assay: Growth inhibition of human SNB19 cells after 48 hrs by sulforhodamine B assay; details: SNB-19, 48 h
U-251 = assay: Growth inhibition of human U251 cells after 48 hrs by sulforhodamine B assay; details: U-251, 48 h
LOX IMVI = assay: Growth inhibition of human LOXIMVI cells after 48 hrs by sulforhodamine B assay
SK-MEL-28 = assay: Growth inhibition of human SK-MEL-28 cells after 48 hrs by sulforhodamine B assay; details: SK-MEL-28, 48 h
SK-MEL-5 = assay: Growth inhibition of human SK-MEL-5 cells after 48 hrs by sulforhodamine B assay; details: SK-MEL-5, 48 h
IGROV-1 = assay: Growth inhibition of human IGROV1 cells after 48 hrs by sulforhodamine B assay; details: IGROV-1, 48 h
OVCAR-3 = assay: Growth inhibition of human OVCAR3 cells after 48 hrs by sulforhodamine B assay; details: OVCAR-3, 48 h
786-0 = assay: Growth inhibition of human 786-0 cells after 48 hrs by sulforhodamine B assay; details: 786-0, 48 h
CAKI-1 = assay: Growth inhibition of human Caki1 cells after 48 hrs by sulforhodamine B assay; details: CAKI-1, 48 h
RXF 393 = assay: Growth inhibition of human RXF393 cells after 48 hrs by sulforhodamine B assay; details: RXF 393, 48 h
TK-10 = assay: Growth inhibition of human TK10 cells after 48 hrs by sulforhodamine B assay; details: TK-10, 48 h
DU-145 = assay: Growth inhibition of human DU145 cells after 48 hrs by sulforhodamine B assay; details: DU-145, 48 h
MCF7 = assay: Growth inhibition of human MCF7 cells after 48 hrs by sulforhodamine B assay; details: MCF7, 48 h
MDA-MB-231 = assay: Growth inhibition of human MDA-MB-231/ATCC cells after 48 hrs by sulforhodamine B assay; details: MDA-MB-231, 48 h
BT-549 = assay: Growth inhibition of human BT549 cells after 48 hrs by sulforhodamine B assay; details: BT-549, 48 h
SR = assay: Growth inhibition of human SR cells after 48 hrs by sulforhodamine B assay
[1] = read-out: pLC50 (the source's name) (converted)

**Q.** What does the source list for `COc1cc(/C=C/c2cc3c(c(OC)c2)O[C@]2(C)CC[C@@H](O)C(C)(C)[C@H]2C3)cc(O)c1C/C=C(\C)CCC=C(C)C`?
**A.** GI50 (HL-60(TB)): 1.51 µM; CC50 (HL-60(TB); [1]): 30.2 µM; TGI (HL-60(TB); read-out: pTGI (converted)): 6.61 µM; GI50 (MOLT-4): 0.891 µM; LC50 (MOLT-4): 33.1 µM; TGI (MOLT-4; read-out: pTGI (converted)): 2.75 µM; GI50 (EKVX): 2.09 µM; LC50 (50% lethal concentration) (EKVX): 32.4 µM; TGI (EKVX; read-out: pTGI (converted)): 10.7 µM; GI50 (HOP-62): 0.832 µM; LC50 (HOP-62): 11 µM; TGI (HOP-62; read-out: pTGI (converted)): 2.82 µM; GI50 (NCI-H226): 5.89 µM; LC50 (NCI-H226): 25.7 µM; TGI (NCI-H226; read-out: pTGI (converted)): 12.3 µM; GI50 (NCI-H522): 4.47 µM; LC50 (NCI-H522): 32.4 µM; TGI (NCI-H522; read-out: pTGI (converted)): 12.3 µM; GI50 (COLO 205): 0.562 µM; LC50 (COLO 205): 2.4 µM; TGI (COLO 205; read-out: pTGI (converted)): 1.17 µM; GI50 (HCC 2998): 1.7 µM; LC50 (HCC 2998): 22.4 µM; TGI (HCC 2998; read-out: pTGI (converted)): 10 µM; GI50 (SF-268): 2.45 µM; LC50 (SF-268): 21.4 µM; TGI (SF-268; read-out: pTGI (converted)): 9.33 µM; GI50 (SNB-19): 3.89 µM; LC50 (SNB-19): 41.7 µM; TGI (SNB-19; read-out: pTGI (converted)): 14.1 µM; GI50 (U-251): 0.417 µM; LC50 (U-251): 19.5 µM; TGI (U-251; read-out: pTGI (converted)): 7.76 µM; GI50 (LOX IMVI): 1.41 µM; LC50 (LOX IMVI): 15.8 µM; TGI (LOX IMVI; read-out: pTGI (converted)): 5.01 µM; GI50 (SK-MEL-28): 4.27 µM; CC50 (SK-MEL-28; [1]): 22.9 µM; TGI (SK-MEL-28; read-out: pTGI (converted)): 10.7 µM; GI50 (SK-MEL-5): 0.955 µM; LC50 (SK-MEL-5): 6.92 µM; TGI (SK-MEL-5; read-out: pTGI (converted)): 2.34 µM; GI50 (IGROV-1): 5.75 µM; LC50 (IGROV-1): 30.9 µM; TGI (IGROV-1; read-out: pTGI (converted)): 13.5 µM; GI50 (OVCAR-3): 3.63 µM; LC50 (OVCAR-3): 23.4 µM; TGI (OVCAR-3; read-out: pTGI (converted)): 10.5 µM; GI50 (786-0): 0.123 µM; CC50 (786-0; [1]): 4.17 µM; TGI (786-0; read-out: pTGI (converted)): 0.363 µM; GI50 (CAKI-1): 1.12 µM; LC50 (CAKI-1): > 50.1 µM; TGI (CAKI-1; read-out: pTGI (converted)): 6.61 µM; GI50 (RXF 393): 0.0891 µM; LC50 (50% lethal concentration) (RXF 393): 4.17 µM; TGI (RXF 393; read-out: pTGI (converted)): 0.302 µM; GI50 (TK-10): 7.08 µM; LC50 (TK-10): 32.4 µM; TGI (TK-10; read-out: pTGI (converted)): 15.1 µM; GI50 (DU-145): 3.8 µM; LC50 (DU-145): 22.9 µM; TGI (DU-145; read-out: pTGI (converted)): 10.2 µM; GI50 (MCF7): 1.02 µM; LC50 (MCF7): 17.4 µM; TGI (MCF7; read-out: pTGI (converted)): 5.89 µM; GI50 (MDA-MB-231): 2.04 µM; CC50 (MDA-MB-231; [1]): 19.5 µM; TGI (MDA-MB-231; read-out: pTGI (converted)): 7.76 µM; GI50 (BT-549): 1.05 µM; LC50 (BT-549): 25.1 µM; TGI (BT-549; read-out: pTGI (converted)): 9.12 µM; GI50 (SR): 1.02 µM; LC50 (SR): 22.4 µM; TGI (SR; read-out: pTGI (converted)): 3.16 µM
